Columns and labels:
Mus musculus [1] = experiment: Compound was tested for anticonvulsant potency using the intravenous-BIC (bicuculline) test in mice; 7 out of 20 mice exhibited anticonvulsant activity; type: functional
Mus musculus [2] = experiment: Anticonvulsant potency using the intravenous-BIC (bicuculline) test in mice; type: functional
Procedure, shortened: (§1)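 Male Crl:CD-1(ICR)BR mice (22-24 g) were dosed orally at 5 mL/kg 60 min before bicuculline 0.6 mg/kg, a dose giving tonic extensor convulsions in at least 97% of vehicle-treated mice. Protection from tonic extension was scored for each mouse. ED50 (95% confidence interval) was obtained by probit analysis, with 10-20 animals per dose.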

Mus musculus [3] = species on record: Mus musculus; experiment: Anticonvulsant potency using the maximal electroshock test in mice; type: functional
Procedure, shortened: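 Male mice received intra-aural shocks through clip electrodes (0.7 s, 28 mA, 80 Hz pulse train, 0.4 ms pulses), a stimulus giving hindlimb tonic extension in at least 97% of controls. Compound was given orally 60 min or ip 30 min beforehand, at 5 mL/kg. Protection meant complete suppression of the hindlimb tonic extensor component. ED50 (95% confidence interval) was obtained by probit analysis, with 10-20 animals per dose.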

Mus musculus [4] = experiment: Compound was tested for anticonvulsant potency using the intravenous-BIC (bicuculline) test in mice; 5 out of 20 mice exhibited anticonvulsant activity; type: functional
Mus musculus [5] = experiment: Compound was tested for anticonvulsant potency using the intravenous-BIC (bicuculline) test in mice; compound at 200 mg/kg induced impaired gait, loss of the righting reflex, and impaired breathing; type: functional; procedure, shortened: as §1
Mus musculus [6] = experiment: Compound was tested for anticonvulsant potency using the intravenous-BIC (bicuculline) test in mice; 4 out of 20 mice exhibited anticonvulsant activity; type: functional
Mus musculus [7] = experiment: Compound was tested for anticonvulsant potency using the intravenous-BIC (bicuculline) test in mice; 2 out of 10 mice exhibited anticonvulsant activity; type: functional
Mus musculus [8] = experiment: Compound was tested for anticonvulsant potency using the intravenous-BIC (bicuculline) test in mice; 1 out of 10 mice exhibited anticonvulsant activity; type: functional
Mus musculus [9] = experiment: Compound was tested for anticonvulsant potency using the intravenous-BIC (bicuculline) test in mice; 2 out of 20 mice exhibited anticonvulsant activity; type: functional
[10] = Toxicity using neurological impairment measured by rotarod test in mice; details: mouse, in vivo
Procedure, shortened: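 Trained male Crl:CD-1(ICR)BR mice (22-24 g) were dosed orally at 5 mL/kg 60 min before testing on a 3-cm rod rotating at 10 rpm. Falls during a 2-min period were counted. TD50, the dose making 50% of animals fall, was calculated by probit analysis, with 10-20 animals per dose.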

Mus musculus [11] = experiment: Compound was tested for anticonvulsant potency using the intravenous-BIC (bicuculline) test in mice; 0 out of 20 mice exhibited anticonvulsant activity; type: functional
Mus musculus [12] = experiment: Compound was tested for anticonvulsant potency using the intravenous-BIC (bicuculline) test in mice; 3 out of 20 mice exhibited anticonvulsant activity; type: functional
Mus musculus [13] = experiment: Compound was tested for anticonvulsant potency using the intravenous-BIC (bicuculline) test in mice; 8 out of 20 mice exhibited anticonvulsant activity; type: functional
Mus musculus [14] = experiment: Compound was tested for anticonvulsant potency using the 3-MPA (3-mercaptopropionic acid) test in mice upon peroral administration; type: functional; details: po
Procedure, shortened: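 Male Crl:CD-1(ICR)BR mice (22-24 g) were dosed orally at 5 mL/kg 60 min before 3-mercaptopropionic acid 60 mg/kg sc, a dose convulsing at least 97% of vehicle-treated mice. The end point was hindlimb tonic extension. ED50 (95% confidence interval) was obtained by probit analysis, with 10-20 animals per dose.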

Mus musculus [15] = experiment: Anticonvulsant potency using the PTX (picrotoxin) test in mice by peroral administration; type: functional; details: po
Mus musculus [16] = experiment: Compound was tested for anticonvulsant potency using the STRY (strychnine) test in mice upon peroral administration; type: functional; details: po
Mus musculus [17] = species on record: Mus musculus; experiment: Compound was tested for toxicity using neurological impairment measured by rotarod test in mice; type: functional
Procedure, shortened: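 Trained male Crl:CD-1(ICR)BR mice, 22-24 g, dosed orally 60 min before being placed on a 3-cm rod turning at 10 rpm. Mice falling during a 2-min test were counted. Dosing volume 5 mL/kg, 10-20 animals/dose. TD50, the dose making 50% fall, by probit analysis with 95% confidence interval. Some values given as fraction affected at one dose.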

In the case of `NC(=O)COCc1ccc(OCc2cccc(Cl)c2)cc1`, the ED50 (Mus musculus [1]) is reported as over 400 mg/kg.
Work on `C[C@@H](NCc1ccc(OCC2CCCCC2)cc1)C(N)=O` yielded an ED50 (Mus musculus [2]) of 131 mg/kg.
With `NC(=O)CNCc1ccc(OCc2cccc(Cl)c2)cc1` the ED50 (Mus musculus [2]) was 107 mg/kg and the ED50 (Mus musculus [3]) was 28.5 mg/kg.
In the case of `CNC(=O)[C@H](CC(C)C)NCc1ccc(OCc2ccccc2)cc1`, the ED50 (Mus musculus [4]) is reported as over 100 mg/kg.
Work on `CN(C)C(=O)CNCc1ccc(OCc2cccc(Cl)c2)cc1` yielded an ED50 (Mus musculus [5]) of 54.2 mg/kg.
`C[C@@H](NCc1ccc(OCc2cccs2)cc1)C(N)=O` gave an ED50 (Mus musculus [2]) of 61.6 mg/kg.
`NC(=O)CNCc1ccccc1` showed an ED50 (Mus musculus [2]) of 490 mg/kg.
In the case of `O=C(O)CNCc1ccc(OCc2cccc(Cl)c2)cc1`, the ED50 (Mus musculus [6]) is reported as over 400 mg/kg.
Molecule `C[C@H](Nc1ccccc1OCc1ccccc1)C(N)=O` has an ED50 (Mus musculus [2]) of 210 mg/kg.
`C[C@H](NCc1ccc(OCc2ccccc2Cl)cc1)C(N)=O` gave an ED50 (Mus musculus [5]) of 18.4 mg/kg.
Molecule `CNC(=O)[C@H](NCc1ccc(OCc2ccccc2)cc1)C(C)O` (some centres undefined) has an ED50 (Mus musculus [5]) of 21 mg/kg.
`C[C@@H](NCc1ccc(OCc2ccncc2)cc1)C(N)=O` showed an ED50 (Mus musculus [7]) of over 400 mg/kg.
Work on `CNC(=O)[C@@H](NCc1ccc(OCc2ccccc2)cc1)C(C)O` (some centres undefined) yielded an ED50 (Mus musculus [5]) of 34.2 mg/kg.
`C[C@@H](NCc1ccc(NC(=O)c2ccccc2)cc1)C(N)=O` gave an ED50 (Mus musculus [8]) of over 400 mg/kg.
Work on `C[C@@H](NCc1ccc(-c2ccccc2)cc1)C(N)=O` yielded an ED50 (Mus musculus [2]) of 231 mg/kg.
For `CNC(=O)[C@@H](CC(C)C)NCc1ccc(OCc2ccccc2)cc1`, the ED50 (Mus musculus [2]) was 192 mg/kg.
`CNC(=O)[C@@H](Cc1ccccc1)NCc1ccc(OCc2ccccc2)cc1` showed an ED50 (Mus musculus [9]) of over 400 mg/kg.
With `CNC(=O)[C@H](C)NCc1ccc(OCc2ccccc2)cc1` the ED50 (Mus musculus [2]) was 8.4 mg/kg, the TD50 [10] was 224 mg/kg and the ED50 (Mus musculus [3]) was 7 mg/kg.
Molecule `CNC(=O)[C@H](NCc1ccc(OCc2ccccc2)cc1)C(C)C` has an ED50 (Mus musculus [2]) of 112 mg/kg.
`NC(=O)CNCc1ccc(OCc2ccccc2)cc1` showed an ED50 (Mus musculus [2]) of 68.6 mg/kg, a TD50 [10] of 473 mg/kg and an ED50 (Mus musculus [3]) of 11.5 mg/kg.
Molecule `C[C@@H](NCc1ccc(OCc2cccnc2)cc1)C(N)=O` has an ED50 (Mus musculus [11]) of over 400 mg/kg.
Molecule `C[C@@H](NCc1ccc(OCc2ccsc2)cc1)C(N)=O` has an ED50 (Mus musculus [2]) of 114 mg/kg.
With `CNC(=O)[C@@H](CO)NCc1ccc(OCc2cccc(C)c2)cc1` the ED50 (Mus musculus [2]) was 41.3 mg/kg, the TD50 [10] was 1250 mg/kg and the ED50 (Mus musculus [3]) was 30.6 mg/kg.
In the case of `CNC(=O)[C@@H](CO)NCc1ccc(OCc2ccc(Cl)cc2)cc1`, the ED50 (Mus musculus [2]) is reported as 216 mg/kg.
In the case of `CCOC(=O)CNCc1ccc(OCc2cccc(Cl)c2)cc1`, the ED50 (Mus musculus [12]) is reported as over 400 mg/kg.
In the case of `C[C@@H](NCc1ccc(Cc2ccccc2)cc1)C(N)=O`, the ED50 (Mus musculus [2]) is reported as 15.7 mg/kg, the TD50 [10] is reported as 752 mg/kg and the ED50 (Mus musculus [3]) is reported as 22.5 mg/kg.
In the case of `NC(=O)CNCCc1ccccc1`, the ED50 (Mus musculus [2]) is reported as 286 mg/kg.
`NC(=O)CCNCCc1ccc(OCc2cccc(Cl)c2)cc1` showed an ED50 (Mus musculus [13]) of over 400 mg/kg.
For `C[C@@H](NCc1ccc(OCc2cccc(F)c2)cc1)C(N)=O`, the ED50 (Mus musculus [14]) was 21.5 mg/kg, the ED50 (Mus musculus [15]) was 60.6 mg/kg and the ED50 (Mus musculus [16]) was 104 mg/kg. It also gave an ED50 (Mus musculus [2]) of 26.9 mg/kg, a TD50 [10] of 626 mg/kg and an ED50 (Mus musculus [3]) of 8 mg/kg.
With `CNC(=O)[C@@H](CO)NCc1ccc(OCc2cccc(F)c2)cc1` the ED50 (Mus musculus [14]) was 35.6 mg/kg, the ED50 (Mus musculus [15]) was 120 mg/kg and the ED50 (Mus musculus [16]) was over 250 mg/kg. The ED50 (Mus musculus [2]) was 25.1 mg/kg, the TD50 [10] was 915 mg/kg and the ED50 (Mus musculus [3]) was 13 mg/kg.
Work on `C[C@@H](NCc1ccc(OCCCc2ccccc2)cc1)C(N)=O` yielded an ED50 (Mus musculus [14]) of 16.2 mg/kg, an ED50 (Mus musculus [15]) of 35.4 mg/kg and an ED50 (Mus musculus [16]) of 75.4 mg/kg. It also gave an ED50 (Mus musculus [2]) of 19 mg/kg, a TD50 [10] of 584 mg/kg and an ED50 (Mus musculus [3]) of 6.7 mg/kg.
For `NC(=O)N1c2ccccc2C=Cc2ccccc21` [CARBAMAZEPINE], the ED50 (Mus musculus [14]) was 20.1 mg/kg, the ED50 (Mus musculus [15]) was 40.6 mg/kg and the ED50 (Mus musculus [16]) was 43.8 mg/kg. The ED50 (Mus musculus [2]) was 6.7 mg/kg, the TD50 [10] was 106 mg/kg and the ED50 (Mus musculus [3]) was 9.8 mg/kg.
In the case of `CN1C(=O)CN=C(c2ccccc2)c2cc(Cl)ccc21` [DIAZEPAM], the ED50 (Mus musculus [14]) is reported as 0.62 mg/kg, the ED50 (Mus musculus [15]) is reported as 0.52 mg/kg and the ED50 (Mus musculus [16]) is reported as 0.58 mg/kg. For the same molecule, the ED50 (Mus musculus [2]) was 0.29 mg/kg, the TD50 (Mus musculus [17]) was 6.8 mg/kg and the ED50 (Mus musculus [3]) was 1.2 mg/kg.
With `Nc1nnc(-c2cccc(Cl)c2Cl)c(N)n1` [LAMOTRIGINE] the ED50 (Mus musculus [14]) was over 40 mg/kg, the ED50 (Mus musculus [16]) was over 40 mg/kg and the ED50 (Mus musculus [2]) was 10.2 mg/kg. For the same molecule, the TD50 [10] was 84 mg/kg and the ED50 (Mus musculus [3]) was 2.2 mg/kg.
Work on `CCCCCNCC(N)=O` [MILACEMIDE] yielded an ED50 (Mus musculus [2]) of 701 mg/kg.
For `O=C1NC(=O)C(c2ccccc2)(c2ccccc2)N1` [PHENYTOIN], the ED50 (Mus musculus [14]) was 11.3 mg/kg, the ED50 (Mus musculus [15]) was over 100 mg/kg and the ED50 (Mus musculus [16]) was over 200 mg/kg. The ED50 (Mus musculus [2]) was 42.1 mg/kg, the TD50 (Mus musculus [17]) was 243 mg/kg and the ED50 (Mus musculus [3]) was 3.8 mg/kg.
Work on `CCCC(CCC)C(=O)O` [VALPROIC ACID] yielded an ED50 (Mus musculus [14]) of 167 mg/kg, an ED50 (Mus musculus [15]) of 350 mg/kg and an ED50 (Mus musculus [16]) of 538 mg/kg. It also gave an ED50 (Mus musculus [2]) of 414 mg/kg and a TD50 [10] of 1180 mg/kg.
